“Also recorded” adds a separate entry of the source. Blank lines part the entries; values can stand above or below the compound they belong to. Ends that are not written are not given here.
How the values were obtained:
[1] = tested on: TGF-β responsive SBE(CAGA)12-luciferase reporter, Mv1Lu cells; test: Reporter gene assay, SBE; format: cell-based, mink; conditions: 10 μM SB-431542; 10 pM TGF-β1
Method in brief: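 Mv1Lu cells stably carrying the SBE(CAGA)12-Luc reporter were grown in DMEM with 10% FBS. About 4000 cells were plated and left to attach overnight. Medium was changed to DMEM with 0.2% FBS 4 h before treatment. Cells received TGF-β1, TGF-β1 with serial dilutions of test peptide, or peptide alone, with untreated cells as control, in triplicate. After 18-24 h, Bright-Glo luminescence was normalised to cell number by CellTiter-Glo.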

ActRII-ED = test: SPR, ActRII-ED; format: binding, human; conditions: verification of immobilized receptor activity
Method in brief: (§1)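 In a separate run, recombinant human β-glycan-ED (residues 21-781), BMPR-IA-ED (Gln24-Arg152, Fc chimera) and ActRII-ED (Ser25-Pro134, Fc chimera) were amine-coupled on a CM5 chip to about 1600, 3300 and 4300 RU. Serial dilutions of peptide-bearing dendrimer in HBS, within 2.9 nM–6 μM, were injected for 5 min with 5 min dissociation at 10 μL/min. Reference subtraction and HCl regeneration were used.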

BMPR-IA-ED = test: SPR, BMPR-IA-ED; format: binding, human; conditions: verification of immobilized receptor activity
Method in brief: as §1

TβRI-ED [2] = target: T1, TβRI-ED (Homo sapiens, UniProt P36897); test: competition ELISA; format: binding
T1 sequence (P36897 25-125): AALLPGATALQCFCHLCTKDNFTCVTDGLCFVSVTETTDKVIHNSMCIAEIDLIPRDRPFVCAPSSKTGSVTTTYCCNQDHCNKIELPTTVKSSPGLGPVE
Method in brief: (§2)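 Equimolar TβRI-ED (residues 1-101, 1.0 μg) or TβRII-ED (1-137, 1.5 μg), E. coli-expressed and refolded, was coated at 4 °C for 12 h. For Kd, M13 phage clones at various concentrations were bound for 1 h at room temperature in 2% BSA/PBS/0.5% Tween 20, with BSA wells as control. For IC50, fixed phage near its apparent Kd was mixed with varying peptide. Read-out was anti-M13-HRP, then ABTS/H2O2 for 30 min and A405; mean ± SD.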

[3] = target: T2, TβRII-ED (residues 1-137) (Homo sapiens, UniProt P37173); test: competition ELISA; format: binding
Method in brief: as §2

monomeric TβRII-ED = conditions: previous SPR studies; cited from earlier work
[4] = target: artificially dimerized TβRII-ED; conditions: previous SPR studies; cited from earlier work
TβRI-ED (residues 7-91) = target: T3, TβRI-ED (residues 7-91) (Homo sapiens, UniProt P36897); test: SPR, TβRI-ED; format: binding; conditions: TGF-β1 41 pM to 30 nM
T3 sequence (P36897 31-115): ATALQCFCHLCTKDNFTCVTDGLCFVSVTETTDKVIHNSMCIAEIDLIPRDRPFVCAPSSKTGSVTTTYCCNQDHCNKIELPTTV
Method in brief: (§3)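 CM5 chip with HBS (pH 7.4) running buffer. TβRI-ED (residues 7-91), TβRII-ED (1-137) and endoglin-ED (26-586) were amine-coupled (EDC/NHS) from 20 μg/mL in 10 mM NaOAc pH 5.0 to about 3600, 1900 and 7300 RU, then blocked with ethanolamine. The protein-free reference signal was subtracted. Surfaces were regenerated with 100 mM HCl for 30 s.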

TβRII = conditions: read-out: Kd (binding to two copies of TβRII); approximate (~) range; cited from earlier work
[5] = target: T2, TβRII-ED (residues 1-137); test: SPR, TβRII-ED; format: binding
Method in brief: as §3

TβRI-ED [6] = conditions: TGF-β alone; cited from earlier work

Compound: NC(=O)c1ccc(-c2nc(-c3ccc4c(c3)OCO4)c(-c3ccccn3)[nH]2)cc1 [SB-431542]
inhibition of TGF-β-induced luciferase gene expression [1]: completely blocked; also recorded: inhibited TGF-β regulated luciferase gene expression

binding of BMP-4 (ActRII-ED): ability to bind BMP-4
binding of BMP-4 (BMPR-IA-ED): ability to bind BMP-4
Compound: BMP-4: known ligand of BMPR-IA and ActRII

IC50 (TβRI-ED [2]): 110 µM
Kd (TβRI-ED [2]): ~10 µM
IC50 [3]: 156 µM
Kd [3]: ~10 µM
Compound: LTGKNFPMFHRN [Pep1]

IC50 (TβRI-ED [2]): 256 µM
Kd (TβRI-ED [2]): ~10 µM
IC50 [3]: 274 µM
Kd [3]: ~10 µM
Compound: MHRMPSFLPTTL [Pep2]

Kd ([5]; read-out: apparent Kd, TGF-β1 41 pM to 30 nM, dose dependent SPR responses, surface a mixture of monomeric and dimeric receptor): ~0.0014 µM
Compound: TGF-β1: Recombinant human TGF-β1, disulfide-linked homodimer growth factor
Kd (monomeric TβRII-ED): ~0.1 µM
Kd [4]: ~5 pM
binding to TβRI-ED surface (TβRI-ED (residues 7-91)): did not bind detectably; also recorded: no observable affinity
Kd (TβRII): 0.005 to 0.03 nM

Compound: TGF-β3: TGF-β isoform 3
Kd (TβRII): 0.005 to 0.03 nM

saturating concentration ([5]; binding to TβRII-ED, SPR): 10 nM
Compound: TGF-β: transforming growth factor β, generic wording; TGF-β1 in the authors' own experiments
affinity for TβRI-ED (TβRI-ED [6]): weak affinity
